As usually defined, the IC50 is the concentration at which inhibition is half-maximal. A lower IC50 goes with higher potency. What is called inhibition is the share of the control response that was lost under treatment.

The subject of one series is HT-29. Nature of the series: Growth inhibition of human HT-29 cells after 72 hrs by methylene blue assay. The format is functional, cell-based. To be noted: HT-29, 72 h. The method in brief: (§1)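 HT29, KB and MKN45 cells grown in DMEM, MEM or RPMI 1640 with 10% FBS at 37 °C in 5% CO2. Seeded at 8000−20000 cells/mL/well and allowed to adhere overnight. Exposed to various drug concentrations for 72 h, then methylene blue stain extracted with 1% N-lauroylsarcosine and A595 read. IC50 taken relative to untreated cells; means and standard errors, ≥3 independent experiments in duplicate.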

In another series the test system is KB. Nature of the series: Growth inhibition of human KB cells after 72 hrs by methylene blue assay. The format is functional, cell-based. The method in brief:
as §1

The subject of a further series is MKN-45. Nature of the series: Growth inhibition of human MKN45 cells after 72 hrs by methylene blue assay. Format: functional, cell-based. To be noted: MKN-45, 72 h. The method in brief:
as §1

The nature of series [1]: Growth inhibition of human KB-S15 cells after 72 hrs by methylene blue assay. The format is functional, cell-based. The settings on record: KB-S15, 72 h. A digest of the protocol:
(§2)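 Resistant KB sublines were maintained in extra drug: KB-Vin10 in 10 nM vincristine, KB-S15 in 50 nM paclitaxel, KB-7D in 7 μM VP16. Cells were kept drug-free for 3 days before harvest. Seeded at 8000−20000 cells/mL/well and exposed 72 h. Read by methylene blue, A595 after N-lauroylsarcosine extraction. Means and standard errors of ≥3 experiments in duplicate.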

Series [2] in a line: Growth inhibition of human KB-VIN10 cells after 72 hrs by methylene blue assay. To be noted: KB-VIN10, 72 h. Format: functional, cell-based. A digest of the protocol:
as §2

A short description of series [3]: Growth inhibition of human KB-7d cells after 72 hrs by methylene blue assay. The format is functional, cell-based. To be noted: KB7D. A digest of the protocol: as §2
For series [4], the species on record is Bos taurus. Nature of the series: Inhibition of bovine brain tubulin polymerization at 5 uM measured every 30 sec for 30 mins by turbidimetric assay.
In series [5] the test system is HUVEC. Nature of the series: Antiangiogenic activity in HUVEC assessed as inhibition of capillary tube formation after 4 hrs by Matrigel matrix assay. The settings on record: Homo sapiens. The format is functional, cell-based. A digest of the protocol: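 HUVECs seeded at 2 × 10^4 cells/well on Matrigel in M199 with 20% FBS and 20 ng/mL VEGF. Capillaries formed over 4 h before test compound or DMSO vehicle was added. Imaged at addition and 4 h later. Capillary tube networks counted manually under a microscope at 100×, expressed relative to vehicle control. Mean ± SD of three separate experiments.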

The nature of series [6]: (§3) Inhibition of bovine brain tubulin polymerization measured every 30 sec for 30 mins by turbidimetric assay. Also noted: species or system Bos taurus.
For series [7], the species on record is Bos taurus. The series is described as §3.
For series [8], the species on record is Bos taurus. The series can be described thus: Displacement of [3H]cholchicine from bovine brain tubulin at 1 uM after 2 hrs by scintillation counting. (Loss of bound radioactivity is the signal in a displacement assay; it reports binding, not function.)
Series [9] is filed under the species Bos taurus. The series can be described thus: Displacement of [3H]cholchicine from bovine brain tubulin at 5 uM after 2 hrs by scintillation counting.
The test system of series [10] is HUVEC. Nature of the series: Cytotoxicity against HUVEC assessed as reduction in cell viability at 15 to 120 uM. The format is cell-based. The settings on record: human.
The species named for series [11] is Bos taurus. The series can be described thus: Displacement of [3H]cholchicine from bovine brain tubulin after 2 hrs by scintillation counting. A digest of the protocol: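 Scintillation proximity assay: 0.08 μM [3H]colchicine plus test compound and 0.5 μg biotin-labeled tubulin in 80 mM PIPES pH 6.8, 1 mM EGTA, 10% glycerol, 1 mM MgCl2, 1 mM GTP, 2 h at 37 °C. Streptavidin SPA beads (80 μg) then added and counts read directly by scintillation counter.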

Active and inactive are the calls of the source. The calls are words filed in the database; no cut-off is given here. Some results are limits rather than exact numbers.

`COc1cc(-c2ccc3c(N)c(OC)ccc3n2)cc(OC)c1OC`: the IC50 in the series on HT-29, in the series with KB and with MKN-45 was above 5000 nM throughout.

Regarding `COc1cc([C@@H]2c3cc4c(cc3[C@@H](O[C@@H]3O[C@@H]5CO[C@@H](C)O[C@H]5[C@H](O)[C@H]3O)[C@H]3COC(=O)[C@H]23)OCO4)cc(OC)c1O` [ETOPOSIDE], the IC50 came out at 3500 nM in series [1], 23000 nM in series [2] and 54000 nM in series [3].

`COc1cc2c(c(OC)c1OC)-c1ccc(OC)c(=O)cc1[C@@H](NC(C)=O)CC2` [COLCHICINE]: the IC50 in the series on HT-29 was 16.2 nM; in the series on MKN-45 it was 19.2 nM.

Take `COc1cc(C(=O)c2ccc3c(O)c(OC)ccc3n2)cc(OC)c1OC`: the inhibition entry in the series listed under Bos taurus [4] was “Active”. The values for the Activity result with HUVEC [5] and with HUVEC [10] were “Dose-dependent effect” and “Non-toxic”, respectively. Further, the IC50 stood at 3.1 nM with HT-29; 1500 nM in series [6]; 2.8 nM with KB; 5.2 nM in series [1]; 5.8 nM in series [2]; 4.5 nM in the series on MKN-45. Moreover, the IC50 in [3] was found to be 9.2 nM. Further, the inhibition result in the series filed under Bos taurus [7] is “Dose-dependent effect”; in the series listed under Bos taurus [8], 91%; in the series filed under Bos taurus [9] it was 97%.

With `CC(=O)O[C@H]1C(=O)[C@@]2(C)[C@H]([C@H](OC(=O)c3ccccc3)[C@]3(O)C[C@H](OC(=O)[C@H](O)[C@@H](NC(=O)c4ccccc4)c4ccccc4)C(C)=C1C3(C)C)[C@]1(OC(C)=O)CO[C@@H]1C[C@@H]2O` [PACLITAXEL], the IC50 came out at 273 nM in [1], 16500 nM in [2] and 7.9 nM in [3].

With `COc1cc(C(=O)c2ccc3c(I)c(OC)ccc3n2)cc(OC)c1OC`, the IC50 was found to be 1090 nM with HT-29, 451 nM in the series on KB and 819 nM in the series on MKN-45.

`COc1cc(Nc2ccc3c(N)c(OC)ccc3n2)cc(OC)c1OC`: the IC50 in the series on HT-29, with KB and in the series on MKN-45 was above 5000 nM in each case.

Take `COc1cc(S(=O)(=O)c2ccc3c(N)c(OC)ccc3n2)cc(OC)c1OC`: the inhibition entry in the series listed under Bos taurus [4] was “Active”. Further, the IC50 in the series with HT-29 was determined as 16 nM; in [6], 2000 nM; in the series with KB it was 18 nM; in series [1], 2.5 nM; in [2], 2.8 nM; in the series with MKN-45 it was 4 nM. Moreover, the IC50 in series [3] amounted to 2.4 nM. Further, the inhibition entry in the series listed under Bos taurus [7] is “Dose-dependent effect”; in the series filed under Bos taurus [8], 65%; in the series listed under Bos taurus [9] it was 85%; in the series listed under Bos taurus [11], “Dose-dependent effect”.

Take `COc1cc(C(=O)c2ccc3c(Br)c(OC)ccc3n2)cc(OC)c1OC`: the IC50 with HT-29 turned out to be 195 nM; with KB, 108 nM; with MKN-45 it was 167 nM.

As to `COc1cc(C(=O)c2ccc3c(Cl)c(OC)ccc3n2)cc(OC)c1OC`, the 50% inhibitory concentration (IC50) with HT-29 was found to be 51 nM; in the series with KB, 45 nM; in the series with MKN-45, 60 nM.

As for `CC[C@]1(O)C[C@H]2CN(CCc3c([nH]c4ccccc34)[C@@](C(=O)OC)(c3cc4c(cc3OC)N(C=O)[C@H]3[C@@](O)(C(=O)OC)[C@H](OC(C)=O)[C@]5(CC)C=CCN6CC[C@]43[C@@H]65)C2)C1` [VINCRISTINE], the results for the IC50 in series [1], in series [2] and in [3] were 17.6 nM, 90.1 nM and 1.2 nM, respectively.

As to `COc1cc(Oc2ccc3c(N)c(OC)ccc3n2)cc(OC)c1OC`, the IC50 in the series with HT-29 worked out at 139 nM; in series [6], 5800 nM; in the series with KB, 31 nM; in series [1], 42.9 nM; in series [2], 78.8 nM; in the series with MKN-45 it was 61 nM. This molecule also yielded an IC50 in [3] of 76.2 nM. Moreover, the figures for the inhibition in the series listed under Bos taurus [8] and in the series listed under Bos taurus [9] were 44% and 60%, respectively.

Turning to `COc1cc(Sc2ccc3c(N)c(OC)ccc3n2)cc(OC)c1OC`, the IC50 with HT-29 amounted to 40 nM; in the series on KB it was 59 nM; in the series on MKN-45, 28 nM.
